SMILES strings stand for the structures.

In one data set the test system is CCRF-CEM. The experiment in a line: Cytotoxicity against human CCRF-CEM cells assessed as inhibition of cell growth incubated for 72 hrs by MTS assay. It is filed as functional, cell-based. In a few lines:
(§1)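 MTS assay on eight human cancer lines and two non-tumour fibroblast lines. IC50 is the concentration that inhibits cell growth by 50 %. SD typically up to 15 % of the mean.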
Background: Formazan colour is commonly taken as a measure of viable cells.

The test system of the next data set is CEM-DNR. The experiment in a line: Cytotoxicity against human CEM-DNR cells assessed as inhibition of cell growth incubated for 72 hrs by MTS assay. It is filed as functional, cell-based. In a few lines: as §1
A further data set relates to HCT-116. The experiment in a line: Cytotoxicity against human HCT-116 cells assessed as inhibition of cell growth incubated for 72 hrs by MTS assay. The format is functional, cell-based. Conditions: HCT-116, 72 h. In a few lines: as §1
Another data set concerns HCT 116 TP53(-/-). The experiment in a line: Cytotoxicity against human HCT116-p53-null cells assessed as inhibition of cell growth incubated for 72 hrs by MTS assay. It is filed as functional, cell-based. In a few lines: as §1
A further data set concerns K562. The experiment in a line: Cytotoxicity against human K562 cells assessed as inhibition of cell growth incubated for 72 hrs by MTS assay. The format is functional, cell-based. The following applies: K562, 72 h. In a few lines: as §1
The nature of data set [1]: Cytotoxicity against human K562-Tax cells assessed as inhibition of cell growth incubated for 72 hrs by MTS assay. The format is functional, cell-based. Put shortly:
as §1

For the next data set, the system named is A549. The experiment in a line: Cytotoxicity against human A549 cells assessed as inhibition of cell growth incubated for 72 hrs by MTS assay. The following applies: A549, 72 h. The format is functional, cell-based. Put shortly:
as §1

The next data set has as its system U2OS. The experiment in a line: Cytotoxicity against human U2OS cells assessed as inhibition of cell growth incubated for 72 hrs by MTS assay. The format is functional, cell-based. Put shortly: as §1
Data set [2] in a line: Cytotoxicity against human BJ cells assessed as inhibition of cell growth incubated for 72 hrs by MTS assay. It is filed as toxicity, cell-based. In a few lines:
as §1

Data set [3] in a line: Cytotoxicity against human MRC5 cells assessed as inhibition of cell growth incubated for 72 hrs by MTS assay. It is filed as toxicity, cell-based. Put shortly:
as §1

With `CC(=O)O[C@H]1CC[C@]2(C)[C@H]3CC[C@@H]4[C@H]5[C@H](c6ccc7c(c6)C(=O)NC7=O)CC[C@]5(CO)CC[C@@]4(C)[C@]3(C)CC[C@H]2C1(C)C`, the IC50 was determined as 14 µM in the data set with CCRF-CEM; 9.21 µM with CEM-DNR; 19.7 µM with HCT-116; 21.8 µM with HCT 116 TP53(-/-); 36 µM in the data set on K562; 7.43 µM in data set [1]. The concentration for half-maximal inhibition (IC50) in the data set with A549 was more than 50 µM; in the data set on U2OS it was 34.5 µM. In addition, the IC50 at 72 h was more than 50 µM in data set [2] and 28.5 µM in data set [3].

Take `COC(=O)c1ccc([C@@H]2CC[C@]3(C(=O)O)CC[C@]4(C)[C@H](CC[C@@H]5[C@@]6(C)CC[C@H](O)C(C)(C)[C@@H]6CC[C@]54C)[C@@H]23)cc1C(=O)OC`: the half-maximal inhibitory concentration (IC50) was 14.1 µM in the data set on CCRF-CEM; 11.5 µM with CEM-DNR; 16.6 µM in the data set on HCT-116; 16.2 µM with HCT 116 TP53(-/-); 13.8 µM in the data set on K562; 11.5 µM in [1]. Moreover, the figures for the concentration for half-maximal inhibition (IC50) in the data set with A549 and in the data set with U2OS were 11.1 µM and 19.6 µM, respectively. Further, the half-maximal inhibitory concentration (IC50) at 72 h in data set [2] came to 31.1 µM; in data set [3], 25.3 µM.

Turning to `COC(=O)c1cc([C@@H]2CC[C@]3(C(=O)O)CC[C@]4(C)[C@H](CC[C@@H]5[C@@]6(C)CC[C@H](O)C(C)(C)[C@@H]6CC[C@]54C)[C@@H]23)cc(C)c1C(=O)OC`, the half-inhibitory concentration (IC50) in the data set with CCRF-CEM is 14 µM; in the data set on CEM-DNR, 6.78 µM; in the data set with HCT-116 it was 16.3 µM; in the data set on HCT 116 TP53(-/-), 16.1 µM; in the data set with K562 it was 12.1 µM; in data set [1], 7.21 µM. In addition, the IC50 is 10.4 µM in the data set on A549 and 19 µM with U2OS. Also, the half-maximal inhibitory concentration (IC50) at 72 h in data set [2] came to 33 µM; in data set [3], 32.4 µM.

Turning to `CC(=O)OC[C@]12CC[C@@H](c3ccc4c(c3)C(=O)NC4=O)[C@@H]1[C@H]1CC[C@@H]3[C@@]4(C)CC[C@H](OC(C)=O)C(C)(C)[C@@H]4CC[C@@]3(C)[C@]1(C)CC2`, the IC50 (in the data set on CCRF-CEM; in the data set on CEM-DNR; in the data set with HCT-116; in the data set with HCT 116 TP53(-/-); in the data set with K562; in [1]) was more than 50 µM in each case. Also, the 50% inhibitory concentration (IC50) in the data set on A549 and with U2OS was more than 50 µM throughout. Moreover, the IC50 at 72 h in data set [2] and in data set [3] was more than 50 µM in each case.

Turning to `COc1ccc(N2C(=O)c3ccc([C@@H]4CC[C@]5(C(=O)O)CC[C@]6(C)[C@H](CC[C@@H]7[C@@]8(C)CC[C@H](O)C(C)(C)[C@@H]8CC[C@]76C)[C@@H]45)cc3C2=O)cc1`, the IC50 in the data set with CCRF-CEM is 11.1 µM; in the data set with CEM-DNR, 9.85 µM; with HCT-116 it was more than 50 µM; in the data set on HCT 116 TP53(-/-), more than 50 µM; with K562 it was more than 50 µM; in [1], 5.35 µM. For the same molecule, the values for the IC50 in the data set with A549 and in the data set on U2OS were 28.1 µM and 27.5 µM, respectively. In addition, the IC50 at 72 h in data set [2] and in data set [3] was more than 50 µM each time.

For the molecule `CC(=O)Nc1ccc(N2C(=O)c3ccc([C@@H]4CC[C@]5(C(=O)O)CC[C@]6(C)[C@H](CC[C@@H]7[C@@]8(C)CC[C@H](OC(C)=O)C(C)(C)[C@@H]8CC[C@]76C)[C@@H]45)cc3C2=O)cc1`, the IC50 with CCRF-CEM worked out at 16.5 µM; with CEM-DNR, 20.8 µM; with HCT-116, 24.4 µM; in the data set with HCT 116 TP53(-/-), 29.6 µM; in the data set with K562, 27.1 µM; in data set [1], 18.2 µM. For the same molecule, the half-inhibitory concentration (IC50) with A549 amounted to 27.1 µM; in the data set on U2OS, 24.3 µM. In addition, the concentration for half-maximal inhibition (IC50) at 72 h in [2] worked out at 31.2 µM; in [3], 19.8 µM.

Take `CC(=O)O[C@H]1CC[C@]2(C)[C@H]3CC[C@@H]4[C@H]5[C@H](c6ccc7c(c6)C(=O)N(c6cc[nH]n6)C7=O)CC[C@]5(C(=O)O)CC[C@@]4(C)[C@]3(C)CC[C@H]2C1(C)C`: the half-maximal inhibitory concentration (IC50) in the data set on CCRF-CEM turned out to be 18.7 µM; in the data set on CEM-DNR, 25.4 µM; in the data set with HCT-116, 24 µM; in the data set with HCT 116 TP53(-/-), 30.1 µM; in the data set with K562, 29.4 µM; in data set [1], 21.1 µM. Moreover, the values for the IC50 in the data set on A549 and in the data set with U2OS were 27.1 µM and 26.2 µM, respectively. Also, the IC50 at 72 h came out at 30 µM in data set [2] and 28.3 µM in data set [3].

`CC(=O)Nc1ccc(N2C(=O)c3cc([C@@H]4CC[C@]5(C(=O)O)CC[C@]6(C)[C@H](CC[C@@H]7[C@@]8(C)CC[C@H](OC(C)=O)C(C)(C)[C@@H]8CC[C@]76C)[C@@H]45)cc(-c4ccccc4)c3C2=O)cc1`: the IC50 was 8.08 µM with CCRF-CEM; more than 50 µM in the data set on CEM-DNR; 16.8 µM in the data set with HCT-116; 28.4 µM with HCT 116 TP53(-/-); 27.9 µM with K562; more than 50 µM in data set [1]. In addition, the half-inhibitory concentration (IC50) in the data set on A549 is 34.6 µM; in the data set with U2OS, 18.8 µM. For the same molecule, the IC50 at 72 h in [2] is more than 50 µM; in data set [3], 33.7 µM.

Consider `COc1ccc(N2C(=O)c3cc([C@@H]4CC[C@]5(C(=O)O)CC[C@]6(C)[C@H](CC[C@@H]7[C@@]8(C)CC[C@H](O)C(C)(C)[C@@H]8CC[C@]76C)[C@@H]45)cc(-c4ccccc4)c3C2=O)cc1`, for which the IC50 was 13.6 µM in the data set on CCRF-CEM; more than 50 µM in the data set on CEM-DNR; more than 50 µM in the data set with HCT-116; more than 50 µM with HCT 116 TP53(-/-); more than 50 µM in the data set with K562; 27.9 µM in data set [1]. Besides, the IC50 in the data set on A549 and in the data set on U2OS was more than 50 µM each time. Moreover, the IC50 at 72 h in data set [2] and in data set [3] was more than 50 µM throughout.

`COc1ccc(N2C(=O)c3ccc([C@@H]4CC[C@]5(CO)CC[C@]6(C)[C@H](CC[C@@H]7[C@@]8(C)CC[C@H](OC(C)=O)C(C)(C)[C@@H]8CC[C@]76C)[C@@H]45)cc3C2=O)cc1`: the IC50 (in the data set on CCRF-CEM; with CEM-DNR; in the data set on HCT-116; with HCT 116 TP53(-/-); with K562; in data set [1]) was more than 50 µM in each case. For the same molecule, the IC50 in the data set on A549 and in the data set on U2OS was more than 50 µM throughout. In addition, the IC50 at 72 h in [2] and in data set [3] was more than 50 µM each time.

A word on the IC50: it is the concentration needed to halve the response being measured.

These data come from ChEMBL document CHEMBL6078712, “Triterpenoid phthalimides as selective anti-cancer agents targeting mitochondrial apoptosis” (Eur J Med Chem, 2025).
